Converted amounts (≈) assume the structure as drawn.
Assays:
Type in all cases: functional, cell-based
A549 = assay: In vitro antitumor activity against A-549 tumor cells.; details: Homo sapiens
Procedure, shortened: (§1)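 Adherent lines (human lung A-549, colon HT-29, MEL-28) grown in EMEM/neaa with 5% FCS. Cells plated at 1×10^4 per well in 1 mL medium containing graded sample concentrations, with drug-free growth controls, in duplicate. Incubated 3 days at 37 °C, 5% CO2. Stained with 0.1% crystal violet, or trypsinized and Coulter-counted. IC50 taken from dose–response curves of growth relative to controls.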

HT-29 = assay: In vitro antitumor activity against HT-29 tumor cells.; details: Homo sapiens; procedure, shortened: as §1
SK-MEL-28 = assay: In vitro antitumor activity against MEL-28 tumor cells.; details: Homo sapiens; procedure, shortened: as §1
P388 = assay: In vitro antitumor activity against P-388 tumor cells.; details: Mus musculus
Procedure, shortened: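 P-388 lymphoid neoplasm from DBA/2 mouse, grown in suspension in EMEM/neaa with 5% FCS. Seeded at 1×10^4 cells per well in 1 mL medium holding a range of sample concentrations, with drug-free controls, duplicate wells. Incubated 3 days at 37 °C, 5% CO2, 98% humidity. Cells counted by Coulter counter; IC50 read from dose–response curves of % growth versus untreated cultures.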

CC(C)CCCC(C)[C@H]1CCC2C3C/C(=N\O)C4=CC(=O)[C@H](O)C[C@]4(C)C3CC[C@@]21C (stereo partly specified)
IC50 (A549): 0.125 µg/mL (≈ 0.291 µM) | IC50 (HT-29): 0.25 µg/mL (≈ 0.582 µM) | IC50 (SK-MEL-28): 0.125 µg/mL (≈ 0.291 µM) | IC50 (P388): 0.25 µg/mL (≈ 0.582 µM)

CC(C)CCCC(C)[C@H]1CCC2C3C/C(=N\O)C4=CC(=O)[C@@H](O)C[C@]4(C)C3CC[C@@]21C (stereo partly specified)
IC50 (A549): 0.125 µg/mL (≈ 0.291 µM) | IC50 (HT-29): 0.25 µg/mL (≈ 0.582 µM) | IC50 (SK-MEL-28): 0.125 µg/mL (≈ 0.291 µM) | IC50 (P388): 0.25 µg/mL (≈ 0.582 µM)

CC(C)CCCC(C)[C@H]1CCC2C3C/C(=N\O)C4=CC=CC[C@]4(C)C3CC[C@@]21C (stereo partly specified)
IC50 (A549): 5 µg/mL (≈ 12.6 µM) | IC50 (HT-29): 5 µg/mL (≈ 12.6 µM) | IC50 (SK-MEL-28): 5 µg/mL (≈ 12.6 µM) | IC50 (P388): 5 µg/mL (≈ 12.6 µM)

CC(C)CCCC(C)[C@H]1CCC2C3C/C(=N\O)C4=CC(=O)C(O)=C[C@]4(C)C3CC[C@@]21C (stereo partly specified)
IC50 (A549): 0.125 µg/mL (≈ 0.292 µM) | IC50 (HT-29): 0.25 µg/mL (≈ 0.585 µM) | IC50 (SK-MEL-28): 0.125 µg/mL (≈ 0.292 µM) | IC50 (P388): 0.5 µg/mL (≈ 1.17 µM)

C[C@]12CCC(=O)C=C1/C(=N/O)CC1C2CC[C@@]2(C)C1CC[C@@H]2O (stereo partly specified)
IC50 (A549): 5 µg/mL (≈ 15.8 µM) | IC50 (HT-29): 5 µg/mL (≈ 15.8 µM) | IC50 (SK-MEL-28): 5 µg/mL (≈ 15.8 µM) | IC50 (P388): 5 µg/mL (≈ 15.8 µM)

CC(C)CCC[C@@H](C)C1CCC2C3C/C(=N\O)C4=C[C@@H](O)CC[C@]4(C)C3CC[C@@]21C (stereo partly specified)
IC50 (A549): 10 µg/mL (≈ 24.1 µM) | IC50 (HT-29): 10 µg/mL (≈ 24.1 µM) | IC50 (SK-MEL-28): 10 µg/mL (≈ 24.1 µM) | IC50 (P388): 10 µg/mL (≈ 24.1 µM)

CC(C)CCCC(C)[C@H]1CCC2C3C/C(=N\O)C4=C[C@@H](O)[C@@H](O)C[C@]4(C)C3CC[C@@]21C (stereo partly specified)
IC50 (A549): 1.25 µg/mL (≈ 2.9 µM) | IC50 (HT-29): 1.25 µg/mL (≈ 2.9 µM) | IC50 (SK-MEL-28): 1.25 µg/mL (≈ 2.9 µM) | IC50 (P388): 1.25 µg/mL (≈ 2.9 µM)

C[C@]12CCC(=O)C=C1/C(=N/O)CC1C2CC[C@]2(C)C(=O)CCC12 (stereo partly specified)
IC50 (A549): 5 µg/mL (≈ 15.9 µM) | IC50 (HT-29): 5 µg/mL (≈ 15.9 µM) | IC50 (SK-MEL-28): 5 µg/mL (≈ 15.9 µM) | IC50 (P388): 5 µg/mL (≈ 15.9 µM)

CC(C)CCCC(C)[C@H]1CCC2C3C/C(=N\O)C4=CC(=O)CC[C@]4(C)C3CC[C@@]21C (stereo partly specified)
IC50 (A549): 1.25 µg/mL (≈ 3.02 µM) | IC50 (HT-29): 1.25 µg/mL (≈ 3.02 µM) | IC50 (SK-MEL-28): 2.5 µg/mL (≈ 6.04 µM) | IC50 (P388): 1.25 µg/mL (≈ 3.02 µM)

CC(C)CCCC(C)[C@H]1CCC2C3C/C(=N\O)C4=C[C@H](O)[C@H](O)C[C@]4(C)C3CC[C@@]21C (stereo partly specified)
IC50 (A549): 1.25 µg/mL (≈ 2.9 µM) | IC50 (HT-29): 1.25 µg/mL (≈ 2.9 µM) | IC50 (SK-MEL-28): 1.25 µg/mL (≈ 2.9 µM) | IC50 (P388): 1.25 µg/mL (≈ 2.9 µM)

CC(C)[C@H](C)[C@@]1(C)C[C@@H]1[C@@H](C)C1CCC2C3C/C(=N\O)C4=CC(=O)CC[C@]4(C)C3CC[C@@]21C (stereo partly specified)
IC50 (A549): 5 µg/mL (≈ 11 µM) | IC50 (HT-29): 5 µg/mL (≈ 11 µM) | IC50 (SK-MEL-28): 5 µg/mL (≈ 11 µM) | IC50 (P388): 5 µg/mL (≈ 11 µM)

CC[C@H](CCC(C)[C@H]1CCC2C3C/C(=N\O)C4=CC(=O)CC[C@]4(C)C3CC[C@@]21C)C(C)C (stereo partly specified)
IC50 (A549): 10 µg/mL (≈ 22.6 µM) | IC50 (HT-29): 10 µg/mL (≈ 22.6 µM) | IC50 (SK-MEL-28): 10 µg/mL (≈ 22.6 µM) | IC50 (P388): 10 µg/mL (≈ 22.6 µM)

CC(C)[C@H](C)[C@@]1(C)C[C@@H]1[C@@H](C)C1CCC2C3C/C(=N\O)C4=C[C@@H](O)CC[C@]4(C)C3CC[C@@]21C (stereo partly specified)
IC50 (A549): 10 µg/mL (≈ 21.9 µM) | IC50 (HT-29): 10 µg/mL (≈ 21.9 µM) | IC50 (SK-MEL-28): 10 µg/mL (≈ 21.9 µM) | IC50 (P388): 10 µg/mL (≈ 21.9 µM)

C[C@@]12CCCC1C1C/C(=N\O)C3=CC(=O)CC[C@]3(C)C1CC2 (stereo partly specified)
IC50 (A549): 5 µg/mL (≈ 16.6 µM) | IC50 (HT-29): 5 µg/mL (≈ 16.6 µM) | IC50 (SK-MEL-28): 5 µg/mL (≈ 16.6 µM) | IC50 (P388): 5 µg/mL (≈ 16.6 µM)
